Compound activity as filed in PubChem BioAssay.
Sampled rows, rich in hits. Any-hit rate of the full collection: about 3.7%.
KCNK9 inh – inhibitors of human KCNK9 two-pore domain potassium channel; B-score at 10 µM; HEK293 KCNK9, FluxOR thallium flux fluorescence; active compounds read low; 310,000 compounds, 1.2% hits;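 active = ratio B-score over 3 SD below the library mean, with starting fluorescence within 5 SD of its mean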;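 also: negative B-score means less thallium flux so channel inhibition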
Target sequence (Q9NPC2 whole entry, looked up, the tested form may be a part): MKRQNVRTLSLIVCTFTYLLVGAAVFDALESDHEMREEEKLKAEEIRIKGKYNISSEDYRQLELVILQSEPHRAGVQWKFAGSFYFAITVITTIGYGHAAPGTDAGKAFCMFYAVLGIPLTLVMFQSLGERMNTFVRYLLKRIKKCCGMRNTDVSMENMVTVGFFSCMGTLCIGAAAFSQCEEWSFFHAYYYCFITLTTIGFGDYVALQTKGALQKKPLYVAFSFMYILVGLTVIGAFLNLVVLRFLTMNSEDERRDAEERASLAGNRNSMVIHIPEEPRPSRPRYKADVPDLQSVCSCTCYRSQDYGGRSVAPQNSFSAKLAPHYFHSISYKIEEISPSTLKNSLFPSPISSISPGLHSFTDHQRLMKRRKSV
KCNK3 block – human KCNK3 channel inhibition, primary screen; 340,000 compounds, 0.84% hits; B-score at 10 µM; CHO-KCNK3 thallium flux, FluxOR fluorescence; active compounds read low;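 active = B-score under library mean minus 4 SD, starting fluorescence ratio at most library mean plus 5 SD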;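 also: more negative B-score means stronger inhibition of thallium flux through KCNK3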
KCNQ1 pot – potentiates or activates the human KCNQ1 potassium channel | P51787 | CHO-K1 KCNQ1, thallium flux FluxOR fluorescence; active compounds read high | B-score at 10 µM | 310,000 compounds, 0.35% hits | AID 2648;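 active = fluorescence ratio B-score, a plate-corrected score, at least three library SD, with initial intensity B-score within 5 SD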
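Test system: CHO-K1 cells stably expressing KCNQ1 / Medium: assay buffer / Also added: depolarizing K+/Tl+ stimulus, K2SO4 and Tl2SO4 each 12.5 mM in 5x stock / Incubation: 90 min dye loading and 20 min compound exposure, both at room temperature / Signal: thallium influx via FluxOR fluorescence, kinetic imaging / Evaluation: B score of baseline-normalized fluorescence ratio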
KCNQ1 inh – inhibitors of human KCNQ1 potassium channel. P51787. CHO-K1 KCNQ1, FluxOR thallium flux fluorescence; active compounds read high. B-score at 10 µM. 310,000 compounds, 1.3% hits;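 active = compounds whose thallium flux B-score, printed positive for inhibition, exceeds three library SD while starting fluorescence stays within three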;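 also: channel opened by potassium depolarization with thallium stimulus after 20 min compound exposure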
hERG protect – hERG (human) protection from proarrhythmic block; Q12809; CHO-hERG, FluxOR thallium flux, dofetilide IC70 present; activation (rescue from dofetilide block), less the hit threshold, % at 10 µM; 310,000 compounds, 0.51% hits;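 active = activation above the mean of controls blocked by dofetilide plus 5 SD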;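 also: thallium influx through hERG after potassium depolarization seen as dye fluorescence rise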
Kir21 inh – Kir2.1 (mouse) channel inhibition | AID 1672 | P35561 | B-score at 10 µM | HEK293-Kir2.1, FluxOR thallium flux fluorescence; active compounds read low | 310,000 compounds, 0.85% hits;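 active = fluorescence ratio B-score at or below minus 3 SD of library scores, with starting-brightness B-score within 2 SD, cut at about -4.2 in these data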;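 also: channel flux triggered by added potassium and thallium sulfate stimulus; B-score of peak minus minimum fluorescence over baseline after thallium stimulus; more negative B-score means stronger Kir2.1 block with less thallium influx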
KCNQ1 block val – confirmation of human KCNQ1 potassium channel inhibitors | AID 588353 | KCNQ1 cell line, FluxOR thallium flux fluorescence | inhibition, % at 10 µM | shares compounds with KCNQ1 inh | 1,600 compounds, 93% hits;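 active = primary screen active, with duplicate mean exceeding buffer control mean plus 3 SD of buffer wells, cut at about 28% in these data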;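 also: 0% = buffer control ratio and 100% = XE991 inhibitor control ratio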
CHO Tl flux – counter-screen for KCNQ1 inhibitors: effect in parental CHO cells; shares compounds with KCNQ1 inh; parental CHO-K1, FluxOR thallium flux fluorescence ratio; active compounds read low; zero means no signal rise above baseline; fluorescence ratio (Tl flux) at 10 µM; 1,600 compounds, 21% hits; AID 588366;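 active = mean of duplicate thallium-flux fluorescence ratios in parental host cells more than 5 SD below the buffer control mean, cut at about 0.38 in these data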;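 also: ratio is peak minus minimum fluorescence divided by baseline fluorescence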
KCNQ1 APC inh – confirmation of human KCNQ1 potassium channel inhibitors by electrophysiology | calls only at 10 µM | KCNQ1-CHO cells, automated patch clamp current | shares compounds with KCNQ1 inh | 490 compounds, 20% hits | AID 624120;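 active = KCNQ1 current drop exceeding 3 SD of negative control wells, seen in both duplicate runs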;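 also: steady state current during a 2 s step from -80 to +40 mV; negative values mean current inhibition and positive values mean potentiation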
KCNQ2 spec – rat KCNQ2 inhibition in KCNQ1 inhibitor specificity screen; shares compounds with KCNQ1 inh; KCNQ2 cells, FluxOR thallium flux fluorescence; inhibition, % at 10 µM; 1,600 compounds, 71% hits; AID 651746;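 active = mean percent inhibition of the KCNQ2 thallium signal more than 5 SD above the buffer-only control wells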;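 also: KCNQ2 expressed in CHO cells; 0% = buffer control wells and 100% = XE-991 inhibitor control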
KCNQ1-KCNE1 inh – selectivity of KCNQ1 inhibitors: inhibition of human KCNQ1/KCNE1 channel; KCNQ1/KCNE1 cells, FluxOR thallium flux fluorescence; AID 652147; inhibition, % at 10 µM; 1,600 compounds, 77% hits; shares compounds with KCNQ1 inh;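 active = mean percent inhibition of duplicate wells above the buffer-only control mean plus 3 SD of those controls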;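 also: 0% = buffer only wells and 100% = XE-991 inhibitor control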
* = called active by the depositor; i = inactive; nt = not tested or not shown; + = active, no number.

SMILES	KCNK9 inh	KCNK3 block	KCNQ1 pot	KCNQ1 inh	hERG protect	Kir21 inh	KCNQ1 block val	CHO Tl flux	KCNQ2 spec	KCNQ1-KCNE1 inh	others
O=C(CCN1CCOCC1)c1ccc2c(c1)OCCO2	i	i	i	8*	-15	-1	64*	0.36*	i	60%*
CCCCNc1ccc2c3c(cccc13)C(=O)N(CCCC)C2=O	i	i	i	24*	-13	-8	+	0.011*	i	i
COc1ccc(S(=O)(=O)N2CCN(c3c(C)cccc3C)CC2)cc1OC	i	i	i	8*	-11	1.3	99*	0.36*	110%*	92%*
CC(=O)Nc1ccc(SCC(=O)c2cc(C)n(Cc3cccs3)c2C)cc1	i	i	i	i	-4	1.3	nt	nt	nt	nt
CCCS(=O)(=O)c1c(S(=O)(=O)CCC)c2c(N)cccn2c1C(=O)c1ccc(F)cc1	i	i	i	i	-8	0	nt	nt	nt	nt
CCCCCCNC(=O)C(C#N)c1nc2ccccc2nc1N1CCCC1 (stereo not drawn)	i	i	i	9*	-8	-2.2	+	0.2*	i	i
COc1ccccc1NC(=O)C(C)OC(=O)C1CCC(C(C)(C)C)CC1 (stereo not drawn)	-7.1*	i	i	7*	-5	-2.6	122*	0.49	83%*	156%*	KCNQ1 APC inh=i
CCCOc1ccccc1N/C(N)=N/c1nc(C)cc(C)n1	i	i	i	i	-14	-0.67	nt	nt	nt	nt
Cc1ccc(S(=O)(=O)NCc2ccncc2)c(C)c1C	i	i	i	7*	-20	-2.8	56*	0.51	i	i
CN(CC(=O)Nc1cccc(F)c1)C(=O)c1cn(-c2ccccc2)nc1-c1cccs1	i	i	i	8*	-11	-0.06	79*	0.49	83%*	108%*
Cc1csc(NC(=O)c2ccc(OCC3CCCO3)cc2)n1 (stereo not drawn)	i	i	i	i	-13	0.97	nt	nt	nt	nt
Cc1ccc(C)c(S(=O)(=O)NCc2ccc(C(=O)N3CCC(Cc4ccccc4)CC3)cc2)c1	i	i	i	7*	-10	-0.94	77*	0.44	92%*	95%*
COc1ccccc1NC(=O)COC(=O)c1ccc2ccccc2n1	nt	i	nt	nt	nt	nt	nt	nt	nt	nt
O=C1CCCCC1C(Nc1ccc(Br)cc1)c1ccccc1 (stereo not drawn)	-6.6*	i	i	8*	-3	1.1	126*	0.44	89%*	172%*	KCNQ1 APC inh=+
O=c1ccn(Cc2ccccc2)cc1	i	i	i	i	-10	0.52	nt	nt	nt	nt
COc1ccccc1NC(=O)CCCc1nnc2n(C)c(=O)c3sccc3n12	i	i	i	i	-6	-2.4	nt	nt	nt	nt
Clc1ccc(-c2cc3ccccc3nc2N2CCCC2)cc1	i	i	i	12*	-9	-0.48	130*	0.4	83%*	167%*	KCNQ1 APC inh=i
O=S1(=O)[C@H]2C[C@@H]3C=C[C@@]2(CN1Cc1ccccc1F)O3	i	i	i	i	-4	0	nt	nt	nt	nt
CCOc1ccc(-n2c(=S)sc3c(=O)[nH]c(SCC(=O)C(C)(C)C)nc32)cc1	i	i	i	6*	-6	1.5	92*	0.47	i	60%*	KCNQ1 APC inh=+
O=C(NC1CCCC1)c1cc(COc2ccc3ncccc3c2)on1	i	i	i	8*	-22	0.05	91*	0.44	i	i	KCNQ1 APC inh=+
COc1ccc(NC(=O)CSC2=C(C#N)C(c3ccco3)C(C(=O)Nc3nc4ccccc4s3)=C(C)N2)cc1 (stereo not drawn)	i	i	i	i	-7	1.2	nt	nt	nt	nt
CCN1C(=O)CC(N2CCC(c3nc4ccccc4[nH]3)CC2)C1=O (stereo not drawn)	i	i	i	6*	-19	-0.03	32*	0.46	i	73%*
CCOc1cc(NC(=O)C2CC2)c(OCC)cc1NC(=O)c1cc(OC)c(OC)c(OC)c1	i	i	i	i	-10	0.55	nt	nt	nt	nt
COC(=O)c1c(C)oc2ccc(N(C(=O)c3ccncc3)S(=O)(=O)c3ccc4ccccc4c3)cc12	i	i	i	8*	-10	0.32	136*	0.4	110%*	140%*
O=C(c1ccc2nc[nH]c2c1)N1CCN(c2ncc(C(F)(F)F)cc2Cl)CC1	i	i	i	8*	-9	-2.4	0	0.58	i	i
SMILES	KCNK9 inh	KCNK3 block	KCNQ1 pot	KCNQ1 inh	hERG protect	Kir21 inh	KCNQ1 block val	CHO Tl flux	KCNQ2 spec	KCNQ1-KCNE1 inh	others
O=C(NCCCN1CCN(c2ccc(F)cc2)CC1)NC12CC3CC(CC(C3)C1)C2	i	i	i	i	-16	-1.8	nt	nt	nt	nt
CCN(CC(=O)Nc1c(F)cccc1F)C(=O)/C=C/c1cn(Cc2ccccc2)nc1-c1cccnc1	i	i	i	i	-7	-0.54	nt	nt	nt	nt
CN(C(=O)c1cccc(NC(=O)Cc2cccc([N+](=O)[O-])c2)c1)C1CC1	nt	i	nt	nt	nt	nt	nt	nt	nt	nt
CC1(C)Oc2ccc(C#N)cc2[C@@H](N2CCCC2=O)[C@@H]1O	i	i	i	i	-3	1.2	nt	nt	nt	nt
O=C(Nc1ccc(N2CCOCC2)c(Cl)c1)c1ccccc1Cl	i	i	i	i	-5	-0.42	nt	nt	nt	nt
c1ccc(-c2cn3nc4c(nc3n2)CCCC4)cc1	i	i	i	8*	-17	-1.4	40*	0.4	76%*	76%*
CSc1ccccc1C(=O)OCC(=O)N1CCCC1=O	nt	i	nt	nt	nt	nt	nt	nt	nt	nt
Cc1csc2c(N3CCN(C(=S)Nc4ccc(C(F)(F)F)cc4)CC3)ncnc12	i	i	i	12*	-9	0.2	82*	0.54	i	178%*
